From ChEMBL document CHEMBL2311293, “Discovery of agonists of cannabinoid receptor 1 with restricted central nervous system penetration aimed for treatment of gastroesophageal reflux disease” (J Med Chem, 2013)
In brackets after ≈: the same amount, converted by molar mass.

test system: not listed separately; assay: Lipophilicity, log D of the compound; conditions: octanol/water

Row | SMILES | logD
1 | O=C(NCC1CCC1)c1ncccc1NC(=O)c1ccc(Cn2cccn2)c2ccccc12 | 6.2
2 | C[S+]([O-])Cc1ccc(C(=O)Nc2cccnc2C(=O)NCC2CCC2)c2ccccc12 (centres undefined) | 4.6
3 | O=C(Nc1cccnc1C(=O)NCC1CCOCC1)c1ccc2ncsc2c1 | 3.5
4 | O=C(NCC1CCC1)c1ncccc1NC(=O)c1cccc2cnccc12 | 5.1
5 | O=C(NCC1CCCCC1)c1cnccc1NC(=O)c1cccc2ccccc12 | 6.1
6 | O=C(NCC1CCOCC1)c1ncccc1NC(=O)c1cccc2nccnc12 | 2.5

molecular target: T1, Cannabinoid receptor 1 (Homo sapiens, UniProt P21554); assay: Displacement of [3H]-CP55,940 from human CB1 receptor expressed in HEK293S cell membranes by scintillation counting analysis; conditions: not given
T1 sequence (P21554 whole entry): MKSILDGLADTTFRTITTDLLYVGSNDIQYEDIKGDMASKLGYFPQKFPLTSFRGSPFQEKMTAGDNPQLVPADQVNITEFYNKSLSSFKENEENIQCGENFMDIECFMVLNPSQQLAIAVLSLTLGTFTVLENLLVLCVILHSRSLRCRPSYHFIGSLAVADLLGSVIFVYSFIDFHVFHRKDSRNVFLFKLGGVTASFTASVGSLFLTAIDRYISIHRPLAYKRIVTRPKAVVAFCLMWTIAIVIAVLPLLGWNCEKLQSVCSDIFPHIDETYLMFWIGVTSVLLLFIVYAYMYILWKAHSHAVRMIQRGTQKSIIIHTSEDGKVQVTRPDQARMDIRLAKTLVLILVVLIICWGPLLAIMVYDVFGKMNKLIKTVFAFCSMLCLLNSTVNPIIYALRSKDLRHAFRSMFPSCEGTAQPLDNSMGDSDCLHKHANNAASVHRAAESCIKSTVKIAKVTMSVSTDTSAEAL

Row | SMILES | IC50 [µM]
7 | CS(=O)(=O)Cc1ccc(C(=O)Nc2cccnc2C(=O)NCC2CCC2)c2ccccc12 | 240
8 | O=C(NCC1CCC1)c1ncccc1NC(=O)c1cccc2ccccc12 | 0.0061
9 | C[S+]([O-])Cc1ccc(C(=O)Nc2nccnc2C(=O)NCC2CCC2)c2ccccc12 (stereo in doubt; 18f) [listing 1 of 2 here] | 0.047
10 | O=C(NCC1CCOCC1)c1ncccc1NC(=O)c1ccc(C(=O)O)c2ccccc12 | > 10000
11 | O=C(NCC1CCC1)c1ncccc1NC(=O)c1ccnc2ccccc12 | 0.028
12 | O=C(NCC1CCCCC1)c1nccnc1NC(=O)c1cccc2ccccc12 | 0.091
13 | O=C(NCC1CCC1)c1ncccc1NC(=O)c1ccc(Cn2cccn2)c2ccccc12 | 13
14 | C[S+]([O-])Cc1ccc(C(=O)Nc2cccnc2C(=O)NCC2CCC2)c2ccccc12 (centres undefined) | 7
15 | O=C(Nc1cccnc1C(=O)NCC1CCOCC1)c1ccc2ncsc2c1 | > 6.7
16 | O=C(NCC1CCC1)c1ncccc1NC(=O)c1cccc2cnccc12 | 0.22
17 | O=C(NCC1CCCCC1)c1cnccc1NC(=O)c1cccc2ccccc12 | 1.4
18 | O=C(NCC1CCOCC1)c1ncccc1NC(=O)c1cccc2nccnc12 | > 9.9

molecular target: T1, Cannabinoid receptor 1; assay: Agonist activity at human CB1 receptor expressed in HEK293S cell membranes after 1 hr by GTPgamma[35S] binding assay relative to WIN 55,212-2; conditions: not given
In short: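 HEK293S membranes with cloned human CB1 (5 µg protein/well) in Hepes buffer pH 7.4, 100 mM NaCl, 5 mM MgCl2, 1 mM EDTA, 0.1% BSA, 15 µM GDP final. GTPγ[35S] added to start, 1 h at rt, filtered, counted. Basal from 8 wells; maximum from 8 wells with 10 µM reference agonist. Emax expressed as % of that reference. 10-point curves; mean of three experiments.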

Row | SMILES | Emax [%]
19 | O=C(NCC1CCC1)c1ncccc1NC(=O)c1ccc(Cn2ccnc2)c2ccccc12 | 100
20 | C[S+]([O-])Cc1ccc(C(=O)Nc2nccnc2C(=O)NCC2CCC2)c2ccccc12 (stereo in doubt; 18f) [listing 2 of 2 here] | 120
21 | CS(=O)(=O)Cc1ccc(C(=O)Nc2cccnc2C(=O)NCC2CCC2)c2ccccc12 | 77
22 | O=C(NCC1CCC1)c1ncccc1NC(=O)c1cccc2ccccc12 | 110
23 | COCc1ccc(C(=O)Nc2cccnc2C(=O)NCC2CCC2)c2ccccc12 | 110
24 | O=C(NCC1CCC1)c1ncccc1NC(=O)c1ccc(Cn2cccc2)c2ccccc12 | 82
25 | CN(C)Cc1ccc(C(=O)Nc2cccnc2C(=O)NCC2CCC2)c2ccccc12 | 100
26 | O=C(NCC1CCC1)c1ncccc1NC(=O)c1ccnc2ccccc12 | 94
27 | C[S+]([O-])Cc1ccc(C(=O)Nc2nccnc2C(=O)NCC2CCC2)c2ccccc12 (single isomer, unassigned) | 110
28 | O=C(NCC1CCCCC1)c1nccnc1NC(=O)c1cccc2ccccc12 | 120
29 | O=C(NCC1CCC1)c1ncccc1NC(=O)c1ccc(Cn2cccn2)c2ccccc12 | 93
30 | C[S+]([O-])Cc1ccc(C(=O)Nc2cccnc2C(=O)NCC2CCC2)c2ccccc12 (centres undefined) | 110

molecular target: Cannabinoid receptor 2 (Homo sapiens, UniProt P34972); assay: Displacement of [3H]-CP55,940 from human CB2 receptor expressed in Sf9 cell membranes by scintillation counting analysis; conditions: not given
Sequence (P34972 whole entry): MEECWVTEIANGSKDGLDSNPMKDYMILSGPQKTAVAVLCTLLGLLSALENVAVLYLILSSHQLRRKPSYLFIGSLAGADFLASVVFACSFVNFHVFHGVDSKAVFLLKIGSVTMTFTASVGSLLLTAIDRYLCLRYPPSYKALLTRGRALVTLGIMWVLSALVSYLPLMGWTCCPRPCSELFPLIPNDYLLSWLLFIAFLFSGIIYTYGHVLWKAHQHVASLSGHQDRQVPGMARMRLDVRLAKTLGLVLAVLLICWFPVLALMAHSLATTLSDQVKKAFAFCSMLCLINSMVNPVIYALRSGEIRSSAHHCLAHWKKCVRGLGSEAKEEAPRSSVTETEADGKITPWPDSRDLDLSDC
In short: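 Membranes from Sf9 cells expressing cloned hCB2 (baculovirus) in 50 mM Tris, 2.5 mM EDTA, 5 mM MgCl2, 0.5 mg/mL fatty-acid-free BSA, pH 7.4. 60 min at rt, GF/B filtration, scintillation counting. 10-point curves; IC50 mean of three independent experiments.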

Row | SMILES | IC50 [nM]
31 | O=C(NCC1CCC1)c1ncccc1NC(=O)c1ccc(Cn2ccnc2)c2ccccc12 | 330
32 | O=C(NCC1CCC1)c1ncccc1NC(=O)c1cccc2ccccc12 | 26
33 | C[S+]([O-])Cc1ccc(C(=O)Nc2nccnc2C(=O)NCC2CCC2)c2ccccc12 (stereo in doubt; 18f) [listing 1 of 2 here] | 300
34 | COCc1ccc(C(=O)Nc2cccnc2C(=O)NCC2CCC2)c2ccccc12 | 19
35 | O=C(NCC1CCC1)c1ncccc1NC(=O)c1ccc(Cn2cccc2)c2ccccc12 | 340
36 | O=C(NCC1CCOCC1)c1ncccc1NC(=O)c1ccc(C(=O)O)c2ccccc12 | > 10000
37 | CN(C)Cc1ccc(C(=O)Nc2cccnc2C(=O)NCC2CCC2)c2ccccc12 | 190
38 | O=C(NCC1CCC1)c1ncccc1NC(=O)c1ccnc2ccccc12 | 82
39 | O=C(NCC1CCCCC1)c1nccnc1NC(=O)c1cccc2ccccc12 | 1400
40 | O=C(NCC1CCC1)c1ncccc1NC(=O)c1ccc(Cn2cccn2)c2ccccc12 | 69
41 | O=C(Nc1cccnc1C(=O)NCC1CCOCC1)c1ccc2ncsc2c1 | > 10000
42 | O=C(NCC1CCC1)c1ncccc1NC(=O)c1cccc2cnccc12 | 38
43 | O=C(NCC1CCCCC1)c1cnccc1NC(=O)c1cccc2ccccc12 | 9000
44 | O=C(NCC1CCOCC1)c1ncccc1NC(=O)c1cccc2nccnc12 | > 10000

test system: not listed separately; assay: Oral bioavailability in Sprague-Dawley rat at 10 umol/kg; assay type: ADME, organism-based; conditions: in vivo
In short: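 Sprague-Dawley rats given 10 µmol/kg p.o., with i.v. reference dose of 2 µmol/kg.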

Row | SMILES | bioavailability [%]
45 | C[S+]([O-])Cc1ccc(C(=O)Nc2nccnc2C(=O)NCC2CCC2)c2ccccc12 (stereo in doubt; 18f) [listing 1 of 2 here] | 52

molecular target: Voltage-gated inwardly rectifying potassium channel KCNH2 (Homo sapiens, UniProt Q12809); assay: Inhibition of human ERG expressed in CHO cells by patch clamp assay; assay type: cell-based; conditions: not given
Sequence (Q12809 whole entry): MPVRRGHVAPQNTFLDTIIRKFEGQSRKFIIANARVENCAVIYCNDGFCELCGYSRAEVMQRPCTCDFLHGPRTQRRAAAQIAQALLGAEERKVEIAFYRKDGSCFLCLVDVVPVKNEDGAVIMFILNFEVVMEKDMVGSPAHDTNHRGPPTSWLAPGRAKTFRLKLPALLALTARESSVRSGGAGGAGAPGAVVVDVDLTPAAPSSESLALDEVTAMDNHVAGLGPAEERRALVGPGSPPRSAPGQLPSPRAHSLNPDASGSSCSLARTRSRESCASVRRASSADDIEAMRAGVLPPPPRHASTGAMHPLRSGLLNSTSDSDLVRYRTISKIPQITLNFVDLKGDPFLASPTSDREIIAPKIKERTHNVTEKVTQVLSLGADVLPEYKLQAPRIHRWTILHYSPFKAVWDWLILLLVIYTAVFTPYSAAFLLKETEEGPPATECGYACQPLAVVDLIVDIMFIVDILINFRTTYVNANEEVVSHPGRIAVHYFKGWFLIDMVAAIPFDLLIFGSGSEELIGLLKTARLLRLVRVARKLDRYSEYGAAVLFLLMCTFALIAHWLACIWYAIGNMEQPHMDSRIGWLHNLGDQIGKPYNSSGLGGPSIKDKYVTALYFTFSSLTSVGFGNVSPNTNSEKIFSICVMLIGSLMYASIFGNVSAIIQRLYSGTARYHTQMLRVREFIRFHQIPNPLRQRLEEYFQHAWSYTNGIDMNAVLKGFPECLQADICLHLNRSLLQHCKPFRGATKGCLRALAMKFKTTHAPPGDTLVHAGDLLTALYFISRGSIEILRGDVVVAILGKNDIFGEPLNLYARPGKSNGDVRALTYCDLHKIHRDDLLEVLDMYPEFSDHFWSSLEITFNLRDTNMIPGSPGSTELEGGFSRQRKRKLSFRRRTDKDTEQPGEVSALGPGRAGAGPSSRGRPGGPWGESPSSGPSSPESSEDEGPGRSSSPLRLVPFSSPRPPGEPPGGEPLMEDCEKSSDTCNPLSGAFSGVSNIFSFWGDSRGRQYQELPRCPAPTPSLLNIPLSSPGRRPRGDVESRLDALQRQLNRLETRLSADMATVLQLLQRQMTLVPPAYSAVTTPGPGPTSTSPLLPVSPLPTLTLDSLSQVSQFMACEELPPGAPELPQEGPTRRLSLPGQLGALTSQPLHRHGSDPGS
In short: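 Patch clamp (IonWorks) in CHO cells expressing hERG.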

Row | SMILES | IC50 [µM]
46 | C[S+]([O-])Cc1ccc(C(=O)Nc2nccnc2C(=O)NCC2CCC2)c2ccccc12 (stereo in doubt; 18f) [listing 1 of 2 here] | 17

molecular target: Cytochrome P450 2C9 (Homo sapiens, UniProt P11712); assay: Inhibition of human recombinant CYP2C9 expressed in Escherichia coli cells; assay type: ADME; conditions: not given
Sequence (P11712 whole entry): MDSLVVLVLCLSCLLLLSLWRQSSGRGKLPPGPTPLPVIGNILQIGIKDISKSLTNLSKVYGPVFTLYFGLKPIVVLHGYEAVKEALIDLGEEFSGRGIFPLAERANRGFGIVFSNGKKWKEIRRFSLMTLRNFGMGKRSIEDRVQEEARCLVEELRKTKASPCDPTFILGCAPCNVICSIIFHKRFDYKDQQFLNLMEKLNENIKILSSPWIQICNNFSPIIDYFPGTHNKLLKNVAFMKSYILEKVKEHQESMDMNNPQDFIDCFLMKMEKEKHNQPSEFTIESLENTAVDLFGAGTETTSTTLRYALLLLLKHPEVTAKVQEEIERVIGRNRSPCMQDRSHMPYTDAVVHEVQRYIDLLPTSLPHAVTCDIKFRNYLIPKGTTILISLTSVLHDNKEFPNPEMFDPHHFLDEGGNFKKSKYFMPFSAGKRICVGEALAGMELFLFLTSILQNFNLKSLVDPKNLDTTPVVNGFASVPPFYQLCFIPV

Row | SMILES | IC50 [µM]
47 | C[S+]([O-])Cc1ccc(C(=O)Nc2nccnc2C(=O)NCC2CCC2)c2ccccc12 (stereo in doubt; 18f) [listing 1 of 2 here] | > 20

test system: not listed separately; assay: Clearance in Sprague-Dawley rat at 2 umol/kg, iv; assay type: ADME, organism-based; conditions: in vivo
In short: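 Sprague-Dawley rats given 2 µmol/kg i.v.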

Row | SMILES | clearance [mL/min/kg]
48 | C[S+]([O-])Cc1ccc(C(=O)Nc2nccnc2C(=O)NCC2CCC2)c2ccccc12 (stereo in doubt; 18f) [listing 1 of 2 here] | 26

molecular target: Cytochrome P450 3A4 (Homo sapiens, UniProt P08684); assay: Inhibition of human recombinant CYP3A4 expressed in Escherichia coli cells; assay type: ADME; conditions: not given
Sequence (P08684 whole entry): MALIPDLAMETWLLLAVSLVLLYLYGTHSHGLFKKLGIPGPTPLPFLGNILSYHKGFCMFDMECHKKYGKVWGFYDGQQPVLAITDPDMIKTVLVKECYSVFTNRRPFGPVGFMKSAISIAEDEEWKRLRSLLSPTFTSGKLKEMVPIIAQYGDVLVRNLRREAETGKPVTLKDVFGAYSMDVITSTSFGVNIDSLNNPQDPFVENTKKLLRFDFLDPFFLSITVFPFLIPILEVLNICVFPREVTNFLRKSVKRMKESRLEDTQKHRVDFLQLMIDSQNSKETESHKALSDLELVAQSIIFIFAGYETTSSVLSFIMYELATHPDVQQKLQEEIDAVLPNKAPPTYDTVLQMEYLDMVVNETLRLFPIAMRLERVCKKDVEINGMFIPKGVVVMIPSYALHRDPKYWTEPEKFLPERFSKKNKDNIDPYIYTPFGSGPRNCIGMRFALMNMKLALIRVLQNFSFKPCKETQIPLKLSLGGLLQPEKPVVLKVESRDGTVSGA

Row | SMILES | IC50 [µM]
49 | C[S+]([O-])Cc1ccc(C(=O)Nc2nccnc2C(=O)NCC2CCC2)c2ccccc12 (stereo in doubt; 18f) [listing 1 of 2 here] | > 20

test system: not listed separately; assay: Ratio of unbound fraction in brain to plasma in Sprague-Dawley rat; assay type: ADME, cell-free; conditions: not given
In short: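 Steady-state total brain/plasma ratio in Sprague-Dawley rats after 4 h constant-rate i.v. infusion, corrected by unbound fraction in brain (rat brain slices) and in plasma (equilibrium dialysis).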

Row | SMILES | BPR
50 | C[S+]([O-])Cc1ccc(C(=O)Nc2nccnc2C(=O)NCC2CCC2)c2ccccc12 (stereo in doubt; 18f) [listing 1 of 2 here] | 0.03

test system: Caco-2; assay: Apparent permeability from apical to basolateral side in human Caco2 cells at pH 7.4; assay type: ADME, cell-based; conditions: Caco-2, pH 7.4
In short: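 Caco-2 monolayers at pH 7.4, apparent permeability measured for apical-to-basolateral transport.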

Row | SMILES | Papp [×10⁻⁶ cm/s]
51 | C[S+]([O-])Cc1ccc(C(=O)Nc2nccnc2C(=O)NCC2CCC2)c2ccccc12 (stereo in doubt; 18f) [listing 1 of 2 here] | 20

molecular target: T1, Cannabinoid receptor 1; assay: Agonist activity at human CB1 receptor expressed in HEK293S cell membranes after 1 hr by GTPgamma[35S] binding assay; conditions: not given

Row | SMILES | EC50 [nM]
52 | O=C(NCC1CCC1)c1ncccc1NC(=O)c1ccc(Cn2ccnc2)c2ccccc12 | 40
53 | CS(=O)(=O)Cc1ccc(C(=O)Nc2cccnc2C(=O)NCC2CCC2)c2ccccc12 | 260
54 | O=C(NCC1CCC1)c1ncccc1NC(=O)c1cccc2ccccc12 | 23
55 | C[S+]([O-])Cc1ccc(C(=O)Nc2nccnc2C(=O)NCC2CCC2)c2ccccc12 (stereo in doubt; 18f) [listing 1 of 2 here] | 120
56 | COCc1ccc(C(=O)Nc2cccnc2C(=O)NCC2CCC2)c2ccccc12 | 5.9
57 | O=C(NCC1CCC1)c1ncccc1NC(=O)c1ccc(Cn2cccc2)c2ccccc12 | 170
58 | CN(C)Cc1ccc(C(=O)Nc2cccnc2C(=O)NCC2CCC2)c2ccccc12 | 180
59 | O=C(NCC1CCC1)c1ncccc1NC(=O)c1ccnc2ccccc12 | 79
60 | O=C(NCC1CCCCC1)c1nccnc1NC(=O)c1cccc2ccccc12 | 480
61 | O=C(NCC1CCC1)c1ncccc1NC(=O)c1ccc(Cn2cccn2)c2ccccc12 | 23
62 | C[S+]([O-])Cc1ccc(C(=O)Nc2cccnc2C(=O)NCC2CCC2)c2ccccc12 (centres undefined) | 5.9

test system: not listed separately; assay: Ratio of drug level in brain to plasma in Sprague-Dawley rat; assay type: ADME, cell-free; conditions: brain
In short: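 Total brain-to-plasma ratio from in vivo Sprague-Dawley rat samples, compound given as 4 h constant-rate i.v. infusion to steady state.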

Row | SMILES | BPR
63 | C[S+]([O-])Cc1ccc(C(=O)Nc2nccnc2C(=O)NCC2CCC2)c2ccccc12 (stereo in doubt; 18f) [listing 1 of 2 here] | 0.022

test system: not listed separately; assay: Solubility of the compound in Hank's balanced saline solution at pH 7.4 after 24 hrs by HPLC analysis; assay type: physicochemical; conditions: not given
In short: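 Compound in DMSO added to Hanks balanced saline solution pH 7.4, shaken 24 h.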

Row | SMILES | solubility at 24 h [µM]
64 | C[S+]([O-])Cc1ccc(C(=O)Nc2nccnc2C(=O)NCC2CCC2)c2ccccc12 (stereo in doubt; 18f) [listing 1 of 2 here] | 87 (≈ 38 µg/mL)
